Measurements published in ChEMBL document CHEMBL5036356, “Spatial Distribution and Stability of Cholinesterase Inhibitory Protoberberine Alkaloids from Papaver setiferum” (J Nat Prod, 2022).

Experiments:
Acetylcholinesterase [1] = biological target: Acetylcholinesterase (Homo sapiens, UniProt P22303); experiment: Inhibition of human recombinant AChE using acetylthiocholine chloride as substrate incubated for 5 mins by DTNB reagent based Ellman's method
How it was run: (§1)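 Enzyme stocks (commercial eel AChE, human recombinant AChE or horse serum BChE) at 0.0075 U/mL in 100 mM potassium phosphate, pH 7.4, added to start the reaction. Acetylthiocholine chloride 1 mM and DTNB 0.5 mM final. Compounds were taken from 5 mg/mL methanol stocks and serially diluted in buffer, with methanol blanks. Rate read at 405 nm, 25 °C, for 5 min. IC50 reported as mean ± SEM of at least three repeats.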

Acetylcholinesterase [2] = biological target: Acetylcholinesterase (Electrophorus electricus, UniProt O42275); experiment: Inhibition of electrical eel AChE using acetylthiocholine chloride as substrate incubated for 5 mins by DTNB reagent based Ellman's method; how it was run: as §1
Acetylcholinesterase (Electrophorus electricus, UniProt O42275), sequence (O42275 whole entry): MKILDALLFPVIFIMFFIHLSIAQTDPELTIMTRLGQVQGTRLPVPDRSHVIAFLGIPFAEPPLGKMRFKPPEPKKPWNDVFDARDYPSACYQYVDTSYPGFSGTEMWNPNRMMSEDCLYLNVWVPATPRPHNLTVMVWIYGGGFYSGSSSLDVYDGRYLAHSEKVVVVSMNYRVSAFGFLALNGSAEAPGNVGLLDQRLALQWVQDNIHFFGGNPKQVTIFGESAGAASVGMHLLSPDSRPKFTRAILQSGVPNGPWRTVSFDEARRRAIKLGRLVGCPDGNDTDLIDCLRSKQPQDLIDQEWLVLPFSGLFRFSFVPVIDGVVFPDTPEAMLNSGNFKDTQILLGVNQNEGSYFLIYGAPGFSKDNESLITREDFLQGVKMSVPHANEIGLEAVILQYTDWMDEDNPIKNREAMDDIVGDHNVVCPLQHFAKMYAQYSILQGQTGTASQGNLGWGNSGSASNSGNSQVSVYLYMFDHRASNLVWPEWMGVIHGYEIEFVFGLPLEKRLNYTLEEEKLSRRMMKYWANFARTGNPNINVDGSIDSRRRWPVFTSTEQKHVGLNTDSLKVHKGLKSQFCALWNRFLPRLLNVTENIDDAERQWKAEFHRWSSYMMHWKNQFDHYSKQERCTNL

Cholinesterase = Cholinesterase (Equus caballus, UniProt P81908); experiment: Inhibition of horse serum BChE incubated for 5 mins by DTNB reagent based Ellman's method
Cholinesterase, sequence (P81908 whole entry): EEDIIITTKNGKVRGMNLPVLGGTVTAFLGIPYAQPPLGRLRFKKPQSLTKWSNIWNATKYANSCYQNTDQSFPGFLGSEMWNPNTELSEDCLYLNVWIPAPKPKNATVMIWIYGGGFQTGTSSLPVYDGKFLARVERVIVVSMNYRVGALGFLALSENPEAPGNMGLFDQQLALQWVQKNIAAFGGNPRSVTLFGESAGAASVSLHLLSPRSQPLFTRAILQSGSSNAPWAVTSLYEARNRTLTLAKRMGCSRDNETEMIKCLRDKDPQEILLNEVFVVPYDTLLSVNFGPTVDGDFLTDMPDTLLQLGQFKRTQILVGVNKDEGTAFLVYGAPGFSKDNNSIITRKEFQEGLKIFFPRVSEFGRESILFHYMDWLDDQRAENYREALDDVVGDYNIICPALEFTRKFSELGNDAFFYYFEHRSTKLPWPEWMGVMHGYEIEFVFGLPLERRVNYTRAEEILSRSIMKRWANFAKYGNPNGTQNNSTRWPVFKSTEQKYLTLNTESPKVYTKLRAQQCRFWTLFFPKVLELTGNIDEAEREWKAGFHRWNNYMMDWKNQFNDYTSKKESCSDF
How it was run: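 Enzyme stocks (commercial eel AChE, human recombinant AChE or horse serum BChE) at 0.0075 U/mL in 100 mM potassium phosphate, pH 7.4, added to start the reaction. Acetylthiocholine chloride 1 mM and DTNB 0.5 mM final. Compounds were taken from 5 mg/mL methanol stocks and serially diluted in buffer, with methanol blanks. IC50 reported as mean ± SEM of at least three repeats.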

Acetylcholinesterase (Homo sapiens, UniProt P22303), sequence (P22303 whole entry): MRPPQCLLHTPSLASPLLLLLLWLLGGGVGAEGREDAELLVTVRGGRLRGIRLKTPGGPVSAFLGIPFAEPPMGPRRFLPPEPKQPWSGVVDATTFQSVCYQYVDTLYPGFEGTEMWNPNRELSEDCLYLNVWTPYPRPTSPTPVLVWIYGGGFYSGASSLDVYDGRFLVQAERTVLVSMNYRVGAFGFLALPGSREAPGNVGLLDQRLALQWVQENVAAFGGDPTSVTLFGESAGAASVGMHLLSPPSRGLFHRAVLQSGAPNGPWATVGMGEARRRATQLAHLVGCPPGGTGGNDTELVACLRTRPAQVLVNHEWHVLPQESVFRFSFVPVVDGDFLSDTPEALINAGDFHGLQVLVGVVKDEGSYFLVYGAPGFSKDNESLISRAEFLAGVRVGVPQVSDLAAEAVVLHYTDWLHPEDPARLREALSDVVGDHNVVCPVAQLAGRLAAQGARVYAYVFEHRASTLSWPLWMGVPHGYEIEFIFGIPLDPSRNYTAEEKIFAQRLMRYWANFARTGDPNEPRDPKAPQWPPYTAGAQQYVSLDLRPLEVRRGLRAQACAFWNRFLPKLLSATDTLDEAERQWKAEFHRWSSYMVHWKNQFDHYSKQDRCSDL

COc1cc2c3c(c1O)-c1c(cccc1OC)C[C@@H]3[N+](C)(C)CC2
Not Active: IC50 (Acetylcholinesterase [1]) | Ki (Acetylcholinesterase [1]) | IC50 (Acetylcholinesterase [2]) | Ki (Acetylcholinesterase [2])

COc1cc(C[C@H]2c3cc(O)c(OC)cc3CC[N+]2(C)C)ccc1O
Not Active: IC50 (Acetylcholinesterase [1]) | Ki (Acetylcholinesterase [1]) | IC50 (Acetylcholinesterase [2]) | Ki (Acetylcholinesterase [2]) | Ki (Cholinesterase)

O=[N+]([O-])CCc1ccc(O[C@@H]2O[C@H](CO[C@@H]3OC[C@@H](O)[C@H](O)[C@H]3O)[C@@H](O)[C@H](O)[C@H]2O)cc1
Not Active: IC50 (Acetylcholinesterase [1]) | Ki (Acetylcholinesterase [1]) | IC50 (Acetylcholinesterase [2]) | Ki (Acetylcholinesterase [2]) | IC50 (Cholinesterase) | Ki (Cholinesterase)

COc1cc2c(cc1O)[C@H](Cc1ccc(OC)c(OC)c1)[N+](C)(C)CC2
Not Active: IC50 (Acetylcholinesterase [1]) | Ki (Acetylcholinesterase [1]) | IC50 (Acetylcholinesterase [2]) | Ki (Acetylcholinesterase [2]) | Ki (Cholinesterase)

COc1cc2c3c(c1O)-c1c(cccc1OC)C[C@@H]3N(C)CC2
Not Active: IC50 (Acetylcholinesterase [1]) | Ki (Acetylcholinesterase [1])

COC1=C[C@]23CCN(C)[C@H](Cc4ccc(OC)c(O)c42)C3=CC1=O [SALUTARIDINE]
Not Active: IC50 (Acetylcholinesterase [1]) | Ki (Acetylcholinesterase [1]) | IC50 (Acetylcholinesterase [2]) | Ki (Acetylcholinesterase [2]) | Ki (Cholinesterase)
